Reference: ChEMBL document CHEMBL3751740, “New MKLP-2 inhibitors in the paprotrain series: Design, synthesis and biological evaluations” (Bioorg Med Chem, 2016)

What was measured:
K562 = experiment: Growth inhibition of human K562 cells incubated for 4 days by WST-1 assay; format: functional; conditions: K562, 96 h
In short: (§1)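 Cells were kept at 37 °C under 5% CO2 and plated on day 0 at 500–5000 cells/well. On day 1 they received ten concentrations from 0.0025 to 50 µM (final), in triplicate. On day 4 WST-1 was added, followed by 30 min–4 h incubation and absorbance at 450 nm. GI50 is the concentration killing 50% of cells.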

NCI-H460 = experiment: Growth inhibition of human NCI-H460 cells incubated for 4 days by WST-1 assay; format: functional; conditions: NCI-H460, 96 h; in short: as §1
[1] = Growth inhibition of human PK59 cells incubated for 4 days by WST-1 assay; format: functional; conditions: PK-59, 96 h; in short: as §1
[2] = Growth inhibition of human HCT116 cells incubated for 4 days by WST-1 assay; format: functional; conditions: HCT-116, 96 h; in short: as §1
[3] = Growth inhibition of human MIAPaCa2 cells incubated for 4 days by WST-1 assay; format: functional; conditions: MIA PaCa-2, 96 h; in short: as §1
HepG2 = experiment: Growth inhibition of human HepG2 cells incubated for 4 days by WST-1 assay; format: functional; conditions: HepG2, 96 h; in short: as §1
[4] = biological target: T1, Chromosome-associated kinesin KIF4A (Homo sapiens) (UniProt O95239); experiment: Inhibition of porcine brain microtubule-stimulated human recombinant GST-tagged Kif4A ATPase activity at 1 mM by microplate reader in presence of Mg2+ ATP relative to control
T1 sequence (whole entry): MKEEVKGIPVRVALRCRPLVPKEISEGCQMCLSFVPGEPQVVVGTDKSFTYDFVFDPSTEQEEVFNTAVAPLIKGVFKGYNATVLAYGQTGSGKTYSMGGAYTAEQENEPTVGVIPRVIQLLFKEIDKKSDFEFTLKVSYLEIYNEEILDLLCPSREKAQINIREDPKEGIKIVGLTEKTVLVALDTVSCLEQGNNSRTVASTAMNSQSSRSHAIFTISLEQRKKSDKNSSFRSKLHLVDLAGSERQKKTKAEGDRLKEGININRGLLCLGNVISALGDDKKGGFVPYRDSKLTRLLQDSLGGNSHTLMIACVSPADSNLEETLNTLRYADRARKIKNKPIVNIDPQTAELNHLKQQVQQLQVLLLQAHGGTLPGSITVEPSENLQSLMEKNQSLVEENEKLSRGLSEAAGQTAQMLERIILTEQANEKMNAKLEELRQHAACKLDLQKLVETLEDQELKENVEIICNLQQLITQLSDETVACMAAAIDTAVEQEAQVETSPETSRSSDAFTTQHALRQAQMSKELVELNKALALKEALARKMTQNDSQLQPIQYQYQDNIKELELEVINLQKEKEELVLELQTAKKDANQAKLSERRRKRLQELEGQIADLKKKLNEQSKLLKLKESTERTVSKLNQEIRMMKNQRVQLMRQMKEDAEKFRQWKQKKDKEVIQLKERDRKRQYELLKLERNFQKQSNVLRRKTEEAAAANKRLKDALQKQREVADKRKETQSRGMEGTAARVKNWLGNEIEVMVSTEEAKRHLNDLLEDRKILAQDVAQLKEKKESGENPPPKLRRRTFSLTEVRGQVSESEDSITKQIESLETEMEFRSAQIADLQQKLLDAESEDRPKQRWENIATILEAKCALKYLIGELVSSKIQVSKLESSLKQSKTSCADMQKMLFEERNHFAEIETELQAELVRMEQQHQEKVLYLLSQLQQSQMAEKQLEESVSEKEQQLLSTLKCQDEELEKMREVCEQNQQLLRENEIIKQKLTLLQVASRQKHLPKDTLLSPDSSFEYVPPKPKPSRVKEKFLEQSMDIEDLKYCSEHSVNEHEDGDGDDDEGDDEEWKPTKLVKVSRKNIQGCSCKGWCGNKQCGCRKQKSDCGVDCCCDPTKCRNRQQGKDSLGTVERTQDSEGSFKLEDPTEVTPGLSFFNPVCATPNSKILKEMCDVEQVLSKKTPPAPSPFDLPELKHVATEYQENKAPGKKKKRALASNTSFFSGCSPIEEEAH
In short: (§2)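 Motor domain at 15 µM final, in 7.5 mM PIPES-NaOH pH 7.0 with […], 10 µM Taxol, ELIPA 1 and 2 reagents and 1.25 mg/mL microtubules. AMP-PNP, a slowly hydrolysable ATP analog and general ATPase inhibitor, tested at 1 mM. Reaction started with 1 mM Mg2+ATP at 22 °C and read kinetically at 360 nm. Run in triplicate.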

[5] = biological target: Centromere-associated protein E (Homo sapiens) (UniProt Q02224); experiment: Inhibition of porcine brain microtubule-stimulated human recombinant GST-tagged CENP-E ATPase activity at 1 mM by microplate reader in presence of Mg2+ ATP relative to control; in short: as §2
Sequence of Centromere-associated protein E (Homo sapiens) (Q02224 whole entry): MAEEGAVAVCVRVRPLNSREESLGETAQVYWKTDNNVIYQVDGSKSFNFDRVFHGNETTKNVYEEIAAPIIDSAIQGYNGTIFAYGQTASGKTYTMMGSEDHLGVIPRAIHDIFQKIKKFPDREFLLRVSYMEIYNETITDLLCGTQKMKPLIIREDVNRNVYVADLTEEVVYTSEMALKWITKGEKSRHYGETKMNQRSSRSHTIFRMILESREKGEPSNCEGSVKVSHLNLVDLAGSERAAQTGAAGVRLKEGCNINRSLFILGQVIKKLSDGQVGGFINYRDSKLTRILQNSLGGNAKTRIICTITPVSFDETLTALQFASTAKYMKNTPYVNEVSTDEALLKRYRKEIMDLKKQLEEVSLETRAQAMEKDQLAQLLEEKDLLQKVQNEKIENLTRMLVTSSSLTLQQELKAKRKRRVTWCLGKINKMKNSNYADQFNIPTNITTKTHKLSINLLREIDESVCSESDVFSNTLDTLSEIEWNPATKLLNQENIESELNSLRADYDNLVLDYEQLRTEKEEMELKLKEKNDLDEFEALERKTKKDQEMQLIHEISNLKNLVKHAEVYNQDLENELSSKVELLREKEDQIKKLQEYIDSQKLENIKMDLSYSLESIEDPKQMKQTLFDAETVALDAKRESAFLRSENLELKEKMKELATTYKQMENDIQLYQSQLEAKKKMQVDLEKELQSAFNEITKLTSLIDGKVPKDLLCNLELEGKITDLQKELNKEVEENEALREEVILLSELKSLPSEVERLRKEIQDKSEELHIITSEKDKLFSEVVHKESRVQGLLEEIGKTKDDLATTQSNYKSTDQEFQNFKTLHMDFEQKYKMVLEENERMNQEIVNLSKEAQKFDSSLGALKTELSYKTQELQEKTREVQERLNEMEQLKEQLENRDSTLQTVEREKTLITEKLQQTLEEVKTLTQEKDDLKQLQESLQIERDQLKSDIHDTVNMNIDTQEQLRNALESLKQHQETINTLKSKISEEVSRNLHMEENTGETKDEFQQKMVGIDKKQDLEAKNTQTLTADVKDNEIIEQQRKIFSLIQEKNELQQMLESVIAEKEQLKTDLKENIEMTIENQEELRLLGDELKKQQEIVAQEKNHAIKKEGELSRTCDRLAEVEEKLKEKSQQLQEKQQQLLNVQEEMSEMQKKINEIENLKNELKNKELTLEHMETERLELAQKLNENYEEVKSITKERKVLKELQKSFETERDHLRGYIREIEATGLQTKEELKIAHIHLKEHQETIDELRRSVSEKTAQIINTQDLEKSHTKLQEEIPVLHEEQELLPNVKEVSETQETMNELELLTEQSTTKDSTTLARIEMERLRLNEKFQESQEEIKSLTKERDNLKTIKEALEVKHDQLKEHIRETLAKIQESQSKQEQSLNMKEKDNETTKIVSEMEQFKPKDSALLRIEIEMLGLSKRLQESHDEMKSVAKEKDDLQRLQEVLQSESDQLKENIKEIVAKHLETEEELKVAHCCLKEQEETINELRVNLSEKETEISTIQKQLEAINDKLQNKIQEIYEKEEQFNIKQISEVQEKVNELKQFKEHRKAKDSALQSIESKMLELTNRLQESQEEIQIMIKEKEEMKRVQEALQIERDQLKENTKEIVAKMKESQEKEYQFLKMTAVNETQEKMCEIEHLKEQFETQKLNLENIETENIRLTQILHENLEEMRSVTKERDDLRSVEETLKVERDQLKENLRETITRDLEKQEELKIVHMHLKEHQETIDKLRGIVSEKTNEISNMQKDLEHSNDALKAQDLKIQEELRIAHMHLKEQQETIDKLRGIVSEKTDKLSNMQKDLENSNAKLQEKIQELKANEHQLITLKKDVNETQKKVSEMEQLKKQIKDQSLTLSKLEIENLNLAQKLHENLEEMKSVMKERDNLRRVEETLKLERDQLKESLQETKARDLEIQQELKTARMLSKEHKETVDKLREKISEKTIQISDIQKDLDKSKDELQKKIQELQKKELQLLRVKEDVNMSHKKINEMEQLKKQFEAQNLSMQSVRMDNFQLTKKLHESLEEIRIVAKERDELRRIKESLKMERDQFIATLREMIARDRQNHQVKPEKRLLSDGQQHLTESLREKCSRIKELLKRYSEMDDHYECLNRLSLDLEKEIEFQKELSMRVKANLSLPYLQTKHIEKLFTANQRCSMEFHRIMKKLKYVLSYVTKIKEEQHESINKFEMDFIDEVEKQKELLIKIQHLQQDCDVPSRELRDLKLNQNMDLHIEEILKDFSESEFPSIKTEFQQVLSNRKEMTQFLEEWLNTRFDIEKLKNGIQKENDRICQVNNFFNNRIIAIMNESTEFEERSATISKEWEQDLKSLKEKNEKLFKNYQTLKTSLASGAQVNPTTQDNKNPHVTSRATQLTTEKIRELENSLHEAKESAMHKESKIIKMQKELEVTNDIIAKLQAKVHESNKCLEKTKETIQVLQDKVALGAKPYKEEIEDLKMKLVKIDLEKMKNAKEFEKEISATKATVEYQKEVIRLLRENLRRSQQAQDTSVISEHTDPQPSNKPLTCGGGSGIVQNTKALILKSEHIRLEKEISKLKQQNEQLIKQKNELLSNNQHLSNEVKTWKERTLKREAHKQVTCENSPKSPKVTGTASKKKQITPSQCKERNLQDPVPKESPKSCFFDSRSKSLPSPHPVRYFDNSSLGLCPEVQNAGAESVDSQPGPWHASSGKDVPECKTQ

[6] = biological target: T2, Kinesin-like protein KIF23 (Homo sapiens) (UniProt Q02241); experiment: Inhibition of porcine brain microtubule-stimulated human recombinant GST-tagged MKLP1 ATPase activity at 1 mM by microplate reader in presence of Mg2+ ATP relative to control; in short: as §2
T2 sequence (whole entry): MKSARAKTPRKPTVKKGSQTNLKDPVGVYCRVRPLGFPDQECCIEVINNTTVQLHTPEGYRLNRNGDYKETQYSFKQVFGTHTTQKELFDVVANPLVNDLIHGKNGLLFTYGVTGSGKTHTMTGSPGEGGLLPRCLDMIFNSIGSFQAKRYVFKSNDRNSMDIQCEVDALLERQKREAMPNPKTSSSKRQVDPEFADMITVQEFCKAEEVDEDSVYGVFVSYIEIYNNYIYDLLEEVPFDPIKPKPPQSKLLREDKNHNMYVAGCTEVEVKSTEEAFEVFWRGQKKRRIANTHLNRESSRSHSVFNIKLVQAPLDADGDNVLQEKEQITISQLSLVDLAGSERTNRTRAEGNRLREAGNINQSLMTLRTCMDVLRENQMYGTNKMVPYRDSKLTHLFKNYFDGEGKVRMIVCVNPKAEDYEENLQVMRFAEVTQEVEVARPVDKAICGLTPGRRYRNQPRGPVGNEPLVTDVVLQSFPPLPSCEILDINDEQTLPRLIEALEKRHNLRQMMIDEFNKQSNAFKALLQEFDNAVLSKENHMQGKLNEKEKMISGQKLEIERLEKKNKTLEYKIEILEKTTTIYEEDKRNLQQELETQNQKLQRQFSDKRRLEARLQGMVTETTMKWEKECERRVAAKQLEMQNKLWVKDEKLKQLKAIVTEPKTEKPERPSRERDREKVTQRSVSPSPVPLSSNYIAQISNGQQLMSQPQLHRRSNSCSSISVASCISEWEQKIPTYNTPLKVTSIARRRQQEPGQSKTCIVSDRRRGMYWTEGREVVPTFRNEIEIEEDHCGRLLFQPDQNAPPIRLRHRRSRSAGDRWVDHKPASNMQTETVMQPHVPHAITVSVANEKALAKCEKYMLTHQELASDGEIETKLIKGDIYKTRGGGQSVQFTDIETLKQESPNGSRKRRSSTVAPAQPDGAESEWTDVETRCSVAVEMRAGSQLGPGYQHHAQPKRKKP

SMILES: COc1ccc2[nH]cc(/C(C#N)=C/c3cccnc3)c2c1
- GI50 (K562): 4 µM
- GI50 (NCI-H460): 8.2 µM
- GI50 [1]: > 50 µM
- GI50 [2]: 32.2 µM
- GI50 [3]: 5.5 µM
- GI50 (HepG2): > 50 µM

SMILES: Nc1ncnc2c1ncn2[C@@H]1O[C@H](COP(=O)(O)OP(=O)(O)NP(=O)(O)O)[C@@H](O)[C@H]1O
- inhibition [4]: > 30%
- inhibition [5]: > 30%
- inhibition [6]: > 30%
